Source: ChEMBL document CHEMBL4732137, “Insight on [1,3]thiazolo[4,5-e]isoindoles as tubulin polymerization inhibitors” (Eur J Med Chem, 2021)
Calls of active or inactive are those of the source. No cut-off for these calls is given here.

Experiments:
[1] = system: HeLa; test: Induction of apoptosis in human HeLa cells at 10 uM measured after 48 hrs by Annexin V-FITC/propidium iodide staining based flow cytometry; format: functional, cell-based
Summary of the method: (§1)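 HeLa cells incubated 24 or 48 h at the stated concentrations, double stained with annexin V-FITC and PI, and surface phosphatidylserine measured by flow cytometry to separate live, early apoptotic, late apoptotic and necrotic cells; mean ± SEM of three independent experiments; p vs control.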

[2] = system: HeLa; test: Induction of apoptosis in human HeLa cells assessed as increase in necrotic cells at 10 uM measured after 48 hrs by Annexin V-FITC/propidium iodide staining based flow cytometry; format: functional, cell-based; summary of the method: as §1
[3] = biological target: T1, Tubulin (Homo sapiens) (UniProt P68371+Q9H4B7+P0DPH7+P68366+Q13509+Q71U36+P04350+Q3ZCM7+P07437+P68363+Q9BQE3+Q6PEY2+Q13885+Q9BVA1+Q9BUF5); test: Inhibition of [3H]colchicine binding to tubulin (unknown origin) at 50 uM by DEAE-cellulose filter method relative to control; format: protein-complex assay
[4] = system: HeLa; test: Induction of apoptosis in human HeLa cells assessed as increase in annexin-V positive cells at 10 uM measured after 24 hrs by Annexin V-FITC/propidium iodide staining based flow cytometry; format: functional, cell-based; summary of the method: as §1
[5] = system: HeLa; test: Induction of apoptosis in human HeLa cells assessed as increase in PARP cleavage at 10 uM measured after 24 hrs by Western blot analysis; format: functional, cell-based
Summary of the method: (§2)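 After 24 h exposure of HeLa cells to 1 or 10 µM, lysates were blotted for cleaved caspase-9 and PARP; primary antibodies 2 h at room temperature, peroxidase secondary 1 h, ECL detection, vinculin reprobe for equal loading.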

[6] = system: HeLa; test: Induction of mitochondrial potential loss in human HeLa cells measured after 24 to 48 hrs by JC1 staining based flow cytometry; format: functional, cell-based; conditions: dose 1-10 µM, time 24-48 hrs
Summary of the method: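 Mitochondrial membrane potential in HeLa cells after 24 or 48 h at 1 and 10 µM; JC-1 staining, excitation 490 nm, monomer emission at 530 nm versus aggregate at 590 nm […], read by flow cytometry; mean ± SEM, three independent experiments.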

[7] = Antiproliferative activity against human Panel NCI-57 (57 carcinoma cell lines) measured after 48 hrs by SRB assay; format: functional
Summary of the method: (§3)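 Full NCI human tumor cell line panel; selected compounds tested at five doses, 10^-4 to 10^-8 M, with growth inhibition summarised as the mean graph mid-point (MG_MID) across the panel.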

[8] = system: HeLa; test: Cell cycle arrest in human HeLa cells assessed as accumulation at G2/M phase at 10 uM measured after 24 hrs by propidium iodide staining based flow cytometry relative to control; format: functional
Summary of the method: (§4)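 HeLa cells exposed 24 h at 0.1, 1 and 10 µM; fixed, labelled with propidium iodide and analysed by flow cytometry for the fraction in each cycle phase; mean ± SEM of three experiments.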

[9] = Inhibition of bovine brain tubulin assembly by turbidimetry based spectrophotometric method; parameters: species or system Bos taurus
[10] = system: HeLa; test: Cell cycle arrest in human HeLa cells assessed as reduction in accumulation at S phase at 0.1 to 10 uM measured after 24 hrs by propidium iodide staining based flow cytometry; format: functional; conditions: dose 0.1-10 µM; summary of the method: as §4
[11] = system: HeLa; test: Cell cycle arrest in human HeLa cells assessed as reduction in accumulation at G1 phase at 0.1 to 10 uM measured after 24 hrs by propidium iodide staining based flow cytometry; format: functional; conditions: dose 0.1-10 µM; summary of the method: as §4
[12] = system: HeLa; test: Cell cycle arrest in human HeLa cells assessed as increase in cyclin B1 expression at 10 uM measured after 24 hrs by Western blot analysis; format: functional, cell-based
Summary of the method: (§5)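 HeLa cells treated 24 h at 1 or 10 µM, washed in cold PBS, lysed on ice 30 min, protein quantified by BCA; western blot for cdc25c, p-cdc2 Y15 and cyclin B1, membranes stripped and reprobed for vinculin as loading control.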

[13] = system: HeLa; test: Induction of apoptosis in human HeLa cells assessed as increase in caspase-9 activation at 10 uM measured after 24 hrs by Western blot analysis; format: functional, cell-based; summary of the method: as §2
[14] = system: HeLa; test: Cell cycle arrest in human HeLa cells assessed as reduction in total cdc25c expression at 10 uM measured after 24 hrs by Western blot analysis; format: functional, cell-based; summary of the method: as §5
[15] = system: HeLa; test: Cell cycle arrest in human HeLa cells assessed as increase in accumulation at G2/M phase measured after 24 hrs by propidium iodide staining based flow cytometry; format: functional; conditions: dose 0.1-10 µM; summary of the method: as §4
[16] = system: HeLa; test: Cell cycle arrest in human HeLa cells assessed as reduction in phosphorylated cdc2 expression at 10 uM measured after 24 hrs by Western blot analysis; format: functional, cell-based; summary of the method: as §5
[17] = Antiproliferative activity against human Panel NCI-56 (56 carcinoma cell lines) measured after 48 hrs by SRB assay; format: functional; summary of the method: as §3
[18] = Antiproliferative activity against human Panel NCI-55 (55 carcinoma cell lines) measured after 48 hrs by SRB assay; format: functional; summary of the method: as §3
[19] = biological target: T1, Tubulin (Homo sapiens); test: Inhibition of [3H]colchicine binding to tubulin (unknown origin) at 5 uM by DEAE-cellulose filter method relative to control; format: protein-complex assay

Compound | Activity [1] | Activity [2] | inhibition [3] [%] | Activity [4] | Activity [5] | Activity [6] | GI50 [7] [nM] | Activity [8] [%] | IC50 [9] [nM] | Activity [10] | Activity [11] | Activity [12] | Activity [13] | GI50 [17] [nM] | further results
COc1ccc(Cn2c(Br)c3c(c2-c2cc(OC)c(OC)c(OC)c2)CCc2sc(N)nc2-3)cc1 | Active | Active | 22 | Active | Active | Dose-dependent effect | 210 | >70 | > 20000 | Active | Active | Active | Active |  | 
COc1cc(-c2c3c(cn2S(=O)(=O)c2ccccc2)-c2nc(N)sc2CC3)cc(OC)c1OC | Active | Active |  | Active | Active | Dose-dependent effect | 220 | >70 | > 20000 | Active | Active | Active | Active |  | Activity [14]: Active; Activity [15]: Dose-dependent effect; Activity [16]: Active
Nc1nc2c(s1)CCc1c-2c(Br)n(Cc2ccccc2)c1Br |  |  |  |  |  |  |  |  | > 20000 |  |  |  |  | 530 | 
COc1ccc(Cn2c(Br)c3c(c2-c2cc(OC)c(OC)c(OC)c2)CCc2sc(NC(C)=O)nc2-3)cc1 |  |  | 41 |  |  |  |  |  | 12000 |  |  |  |  |  | GI50 [18]: 610 nM
COc1ccc(Cn2c(Br)c3c(c2Br)-c2nc(N)sc2CC3)cc1 |  |  | 60 |  |  |  |  |  | 7800 |  |  |  |  | 410 | inhibition [19]: 11%
O=C(Nc1nc2c(s1)CCc1c-2c(Br)n(Cc2ccccc2)c1Br)c1ccccc1 |  |  |  |  |  |  |  |  | > 20000 |  |  |  |  | 1200 | 
